Source: ChEMBL document CHEMBL1811853, “Design and evaluation of 3-aminopyrazolopyridinone kinase inhibitors inspired by the natural product indirubin” (Bioorg Med Chem, 2011)

Legend:
[1] = biological target: T1, Protein kinase C zeta type (Homo sapiens) (UniProt Q05513); experiment: Inhibition of PKCz at 30 uM by microfluidic mobility shift assay
T1 sequence (whole entry): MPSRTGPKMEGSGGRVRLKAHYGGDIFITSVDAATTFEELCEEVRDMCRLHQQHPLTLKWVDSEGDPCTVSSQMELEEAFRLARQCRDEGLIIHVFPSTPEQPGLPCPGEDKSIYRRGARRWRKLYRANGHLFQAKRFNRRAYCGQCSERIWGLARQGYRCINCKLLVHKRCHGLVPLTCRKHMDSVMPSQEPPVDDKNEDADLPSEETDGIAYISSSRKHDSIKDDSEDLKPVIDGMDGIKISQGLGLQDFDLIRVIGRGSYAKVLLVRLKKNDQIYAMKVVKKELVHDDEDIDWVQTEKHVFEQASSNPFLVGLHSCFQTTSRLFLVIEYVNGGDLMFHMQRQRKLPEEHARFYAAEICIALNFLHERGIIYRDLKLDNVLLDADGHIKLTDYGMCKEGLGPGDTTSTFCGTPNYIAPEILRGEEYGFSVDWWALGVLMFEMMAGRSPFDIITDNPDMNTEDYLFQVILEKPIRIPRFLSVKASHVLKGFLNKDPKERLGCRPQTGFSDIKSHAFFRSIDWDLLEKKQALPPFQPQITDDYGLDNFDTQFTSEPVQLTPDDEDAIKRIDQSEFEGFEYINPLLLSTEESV
In short: (§1)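 Single-concentration screen, singlicate, 30 uM final (diluted from 1 mM DMSO solutions), fluorescently tagged peptide substrate appropriate to each kinase, ATP at apparent Km for each protein. Phosphorylated and unphosphorylated peptides separated electrophoretically; conversion is the phosphorylated peak area over the sum of both peaks. No-inhibitor and no-ATP controls; H89 reference on each plate.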

[2] = biological target: Tyrosine-protein kinase Fyn (Homo sapiens, UniProt P06241); experiment: Inhibition of FYN at 30 uM by microfluidic mobility shift assay; in short: as §1
[3] = biological target: MAP kinase-activated protein kinase 2 (Homo sapiens, UniProt P49137); experiment: Inhibition of MAPKAPK2 at 30 uM by microfluidic mobility shift assay; in short: as §1
[4] = biological target: Tyrosine-protein kinase Lck (Homo sapiens, UniProt P06239); experiment: Inhibition of LCK at 30 uM by microfluidic mobility shift assay; in short: as §1
[5] = biological target: Tyrosine-protein kinase ABL1 (Homo sapiens, UniProt P00519); experiment: Inhibition of ABL at 30 uM by microfluidic mobility shift assay; in short: as §1
[6] = biological target: Mitogen-activated protein kinase 3 (Homo sapiens) (UniProt P27361); experiment: Inhibition of ERK1 at 30 uM by microfluidic mobility shift assay; in short: as §1
[7] = biological target: Ribosomal protein S6 kinase alpha-5 (Homo sapiens) (UniProt O75582); experiment: Inhibition of MSK1 at 30 uM by microfluidic mobility shift assay; in short: as §1
[8] = biological target: Mitogen-activated protein kinase 14 (Homo sapiens, UniProt Q16539); experiment: Inhibition of p38alpha at 30 uM by microfluidic mobility shift assay; in short: as §1
[9] = biological target: Glycogen synthase kinase-3 beta (Homo sapiens) (UniProt P49841); experiment: Inhibition of GSK3B at 30 uM by microfluidic mobility shift assay; in short: as §1
[10] = biological target: Mitogen-activated protein kinase 1 (Homo sapiens) (UniProt P28482); experiment: Inhibition of ERK2 at 30 uM by microfluidic mobility shift assay; in short: as §1
[11] = biological target: T2, Aurora kinase A (Homo sapiens) (UniProt O14965); experiment: Inhibition of AurA at 30 uM by microfluidic mobility shift assay; in short: as §1
T2 sequence (whole entry): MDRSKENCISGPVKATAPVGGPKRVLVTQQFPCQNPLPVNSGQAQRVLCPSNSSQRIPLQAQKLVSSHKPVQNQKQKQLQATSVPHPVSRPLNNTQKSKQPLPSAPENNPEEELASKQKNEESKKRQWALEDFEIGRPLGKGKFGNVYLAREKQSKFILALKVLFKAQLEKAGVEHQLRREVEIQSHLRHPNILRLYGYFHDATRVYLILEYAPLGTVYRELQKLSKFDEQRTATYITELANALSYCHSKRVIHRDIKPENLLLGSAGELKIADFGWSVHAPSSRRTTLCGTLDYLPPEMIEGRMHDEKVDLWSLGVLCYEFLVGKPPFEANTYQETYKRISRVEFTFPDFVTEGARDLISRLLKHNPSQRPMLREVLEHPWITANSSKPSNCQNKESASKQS

[12] = biological target: T3, Serine/threonine-protein kinase D2 (Homo sapiens) (UniProt Q9BZL6); experiment: Inhibition of PKD2 at 30 uM by microfluidic mobility shift assay; in short: as §1
T3 sequence (whole entry): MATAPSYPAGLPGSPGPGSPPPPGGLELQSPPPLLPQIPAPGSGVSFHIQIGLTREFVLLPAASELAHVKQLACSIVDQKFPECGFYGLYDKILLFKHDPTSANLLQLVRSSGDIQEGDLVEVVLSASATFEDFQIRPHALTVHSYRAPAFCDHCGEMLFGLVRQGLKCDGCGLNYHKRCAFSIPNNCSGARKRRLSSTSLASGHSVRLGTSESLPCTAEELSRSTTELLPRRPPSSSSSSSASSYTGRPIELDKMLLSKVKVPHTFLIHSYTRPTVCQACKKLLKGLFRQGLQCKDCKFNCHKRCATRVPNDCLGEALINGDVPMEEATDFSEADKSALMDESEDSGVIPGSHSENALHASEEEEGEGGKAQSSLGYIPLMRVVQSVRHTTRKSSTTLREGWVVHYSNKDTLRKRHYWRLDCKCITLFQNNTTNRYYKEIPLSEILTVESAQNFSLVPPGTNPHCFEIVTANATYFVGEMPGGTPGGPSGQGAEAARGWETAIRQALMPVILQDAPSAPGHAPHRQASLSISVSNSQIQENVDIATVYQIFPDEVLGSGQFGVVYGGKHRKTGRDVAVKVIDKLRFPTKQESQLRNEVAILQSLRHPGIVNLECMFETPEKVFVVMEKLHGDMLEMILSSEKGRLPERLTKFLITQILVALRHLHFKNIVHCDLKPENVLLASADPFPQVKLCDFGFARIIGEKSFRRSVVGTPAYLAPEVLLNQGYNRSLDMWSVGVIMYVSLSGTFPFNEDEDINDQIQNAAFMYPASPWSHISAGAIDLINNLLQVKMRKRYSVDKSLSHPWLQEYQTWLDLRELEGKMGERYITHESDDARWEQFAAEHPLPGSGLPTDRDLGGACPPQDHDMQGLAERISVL

[13] = biological target: RAC-alpha serine/threonine-protein kinase (Homo sapiens) (UniProt P31749); experiment: Inhibition of AKT1 at 30 uM by microfluidic mobility shift assay; in short: as §1
[14] = biological target: RAC-beta serine/threonine-protein kinase (Homo sapiens) (UniProt P31751); experiment: Inhibition of AKT2 at 30 uM by microfluidic mobility shift assay; in short: as §1
[15] = biological target: Ribosomal protein S6 kinase alpha-1 (Homo sapiens) (UniProt Q15418); experiment: Inhibition of RSK1 at 30 uM by microfluidic mobility shift assay; in short: as §1
Sequence of Ribosomal protein S6 kinase alpha-1 (Homo sapiens) (Q15418 whole entry): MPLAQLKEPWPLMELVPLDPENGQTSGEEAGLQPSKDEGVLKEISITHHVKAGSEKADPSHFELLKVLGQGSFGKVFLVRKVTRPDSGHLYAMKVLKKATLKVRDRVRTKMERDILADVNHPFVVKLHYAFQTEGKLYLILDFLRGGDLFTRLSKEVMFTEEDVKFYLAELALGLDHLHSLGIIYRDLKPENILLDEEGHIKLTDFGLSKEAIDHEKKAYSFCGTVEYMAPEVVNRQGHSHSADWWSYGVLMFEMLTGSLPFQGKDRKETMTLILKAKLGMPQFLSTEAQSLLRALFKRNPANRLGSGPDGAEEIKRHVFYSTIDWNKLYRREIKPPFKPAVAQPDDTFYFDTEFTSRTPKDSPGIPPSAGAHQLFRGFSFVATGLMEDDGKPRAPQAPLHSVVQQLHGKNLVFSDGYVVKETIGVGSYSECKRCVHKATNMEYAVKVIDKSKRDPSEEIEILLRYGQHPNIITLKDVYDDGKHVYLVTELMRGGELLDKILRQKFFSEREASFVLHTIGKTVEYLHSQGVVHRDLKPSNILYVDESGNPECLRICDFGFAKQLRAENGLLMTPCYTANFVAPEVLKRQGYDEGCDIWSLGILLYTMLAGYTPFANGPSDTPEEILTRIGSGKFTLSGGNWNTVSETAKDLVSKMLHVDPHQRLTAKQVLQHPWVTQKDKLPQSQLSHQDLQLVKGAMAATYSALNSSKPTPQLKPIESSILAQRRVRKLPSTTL

Sequence of Glycogen synthase kinase-3 beta (Homo sapiens) (P49841 whole entry, looked up): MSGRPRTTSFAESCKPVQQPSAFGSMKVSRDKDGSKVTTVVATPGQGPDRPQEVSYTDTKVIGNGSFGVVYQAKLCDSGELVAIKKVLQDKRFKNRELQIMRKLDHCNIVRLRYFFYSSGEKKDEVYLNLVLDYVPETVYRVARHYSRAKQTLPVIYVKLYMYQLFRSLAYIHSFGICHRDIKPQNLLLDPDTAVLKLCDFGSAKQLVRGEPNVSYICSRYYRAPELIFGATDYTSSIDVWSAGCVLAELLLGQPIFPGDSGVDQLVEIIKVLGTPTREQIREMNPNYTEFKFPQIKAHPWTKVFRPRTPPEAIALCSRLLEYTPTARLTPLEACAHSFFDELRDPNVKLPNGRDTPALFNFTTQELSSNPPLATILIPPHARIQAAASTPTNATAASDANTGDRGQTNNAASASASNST
Sequence of RAC-beta serine/threonine-protein kinase (Homo sapiens) (P31751 whole entry): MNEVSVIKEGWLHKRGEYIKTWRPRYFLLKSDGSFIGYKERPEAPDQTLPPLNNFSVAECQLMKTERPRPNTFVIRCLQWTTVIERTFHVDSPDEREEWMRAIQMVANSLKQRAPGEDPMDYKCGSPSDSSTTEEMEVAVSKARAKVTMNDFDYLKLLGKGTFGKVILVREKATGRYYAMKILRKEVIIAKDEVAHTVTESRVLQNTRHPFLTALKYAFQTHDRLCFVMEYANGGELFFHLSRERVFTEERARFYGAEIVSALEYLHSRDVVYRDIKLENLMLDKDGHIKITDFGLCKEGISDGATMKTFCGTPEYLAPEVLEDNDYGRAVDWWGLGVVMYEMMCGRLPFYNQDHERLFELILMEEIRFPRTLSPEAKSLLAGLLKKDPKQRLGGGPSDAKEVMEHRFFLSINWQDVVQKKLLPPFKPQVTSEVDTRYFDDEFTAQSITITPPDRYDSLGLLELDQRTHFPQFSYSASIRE
Sequence of MAP kinase-activated protein kinase 2 (P49137 whole entry, looked up): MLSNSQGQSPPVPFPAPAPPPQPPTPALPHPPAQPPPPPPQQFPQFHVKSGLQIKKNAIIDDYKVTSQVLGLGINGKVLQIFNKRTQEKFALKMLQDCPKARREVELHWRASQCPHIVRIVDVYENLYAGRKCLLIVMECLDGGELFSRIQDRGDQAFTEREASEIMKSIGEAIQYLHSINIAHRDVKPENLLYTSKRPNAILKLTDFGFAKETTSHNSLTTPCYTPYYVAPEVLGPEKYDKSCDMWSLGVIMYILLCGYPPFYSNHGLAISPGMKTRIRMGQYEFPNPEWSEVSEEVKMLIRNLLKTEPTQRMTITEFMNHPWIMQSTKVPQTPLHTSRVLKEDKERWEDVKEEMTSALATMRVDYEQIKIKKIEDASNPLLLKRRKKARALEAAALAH
Sequence of Mitogen-activated protein kinase 3 (Homo sapiens) (P27361 whole entry): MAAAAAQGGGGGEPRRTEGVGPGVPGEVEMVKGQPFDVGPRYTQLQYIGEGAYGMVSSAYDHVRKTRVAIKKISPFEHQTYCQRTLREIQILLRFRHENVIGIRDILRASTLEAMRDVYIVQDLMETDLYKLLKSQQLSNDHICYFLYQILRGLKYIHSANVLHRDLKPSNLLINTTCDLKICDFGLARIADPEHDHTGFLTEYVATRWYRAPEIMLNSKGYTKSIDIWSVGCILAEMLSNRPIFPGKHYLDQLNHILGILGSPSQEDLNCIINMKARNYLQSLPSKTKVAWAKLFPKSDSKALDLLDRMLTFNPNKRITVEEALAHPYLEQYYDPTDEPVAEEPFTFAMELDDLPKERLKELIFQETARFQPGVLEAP
Sequence of Tyrosine-protein kinase Lck (P06239 2-509 limits assumed): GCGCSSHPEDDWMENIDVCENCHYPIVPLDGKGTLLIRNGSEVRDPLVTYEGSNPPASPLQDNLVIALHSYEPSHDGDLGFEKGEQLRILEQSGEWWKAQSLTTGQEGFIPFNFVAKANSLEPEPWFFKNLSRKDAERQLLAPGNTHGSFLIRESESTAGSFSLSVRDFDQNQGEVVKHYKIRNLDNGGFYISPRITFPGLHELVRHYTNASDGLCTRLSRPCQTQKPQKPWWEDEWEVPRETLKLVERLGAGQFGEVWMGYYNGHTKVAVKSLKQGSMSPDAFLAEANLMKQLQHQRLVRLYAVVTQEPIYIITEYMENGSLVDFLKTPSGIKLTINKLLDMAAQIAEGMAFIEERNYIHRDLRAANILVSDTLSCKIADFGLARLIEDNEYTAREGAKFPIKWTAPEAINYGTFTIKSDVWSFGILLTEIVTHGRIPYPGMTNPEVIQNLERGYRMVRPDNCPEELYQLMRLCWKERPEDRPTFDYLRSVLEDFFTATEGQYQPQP
Sequence of Mitogen-activated protein kinase 14 (Q16539 whole entry): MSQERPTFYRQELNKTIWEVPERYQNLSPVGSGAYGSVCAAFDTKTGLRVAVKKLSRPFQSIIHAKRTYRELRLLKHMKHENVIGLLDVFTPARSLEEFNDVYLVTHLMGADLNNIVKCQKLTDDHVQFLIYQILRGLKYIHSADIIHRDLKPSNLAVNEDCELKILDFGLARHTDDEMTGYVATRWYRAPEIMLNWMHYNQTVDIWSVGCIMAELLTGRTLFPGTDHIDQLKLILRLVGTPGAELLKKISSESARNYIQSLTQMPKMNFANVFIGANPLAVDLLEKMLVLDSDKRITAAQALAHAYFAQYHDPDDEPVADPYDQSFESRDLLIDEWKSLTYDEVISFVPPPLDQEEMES
Sequence of Mitogen-activated protein kinase 1 (Homo sapiens) (P28482 whole entry): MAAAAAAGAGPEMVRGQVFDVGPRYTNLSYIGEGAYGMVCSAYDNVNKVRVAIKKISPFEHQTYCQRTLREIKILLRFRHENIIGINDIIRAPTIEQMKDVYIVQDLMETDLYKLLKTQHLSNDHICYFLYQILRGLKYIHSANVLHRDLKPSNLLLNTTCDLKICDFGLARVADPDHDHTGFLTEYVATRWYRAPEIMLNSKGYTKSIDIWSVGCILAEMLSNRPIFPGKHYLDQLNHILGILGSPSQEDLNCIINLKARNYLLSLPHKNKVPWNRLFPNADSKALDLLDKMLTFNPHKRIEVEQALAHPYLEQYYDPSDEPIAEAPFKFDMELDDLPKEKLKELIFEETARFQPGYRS
Sequence of Tyrosine-protein kinase Fyn (P06241 2-537 limits assumed): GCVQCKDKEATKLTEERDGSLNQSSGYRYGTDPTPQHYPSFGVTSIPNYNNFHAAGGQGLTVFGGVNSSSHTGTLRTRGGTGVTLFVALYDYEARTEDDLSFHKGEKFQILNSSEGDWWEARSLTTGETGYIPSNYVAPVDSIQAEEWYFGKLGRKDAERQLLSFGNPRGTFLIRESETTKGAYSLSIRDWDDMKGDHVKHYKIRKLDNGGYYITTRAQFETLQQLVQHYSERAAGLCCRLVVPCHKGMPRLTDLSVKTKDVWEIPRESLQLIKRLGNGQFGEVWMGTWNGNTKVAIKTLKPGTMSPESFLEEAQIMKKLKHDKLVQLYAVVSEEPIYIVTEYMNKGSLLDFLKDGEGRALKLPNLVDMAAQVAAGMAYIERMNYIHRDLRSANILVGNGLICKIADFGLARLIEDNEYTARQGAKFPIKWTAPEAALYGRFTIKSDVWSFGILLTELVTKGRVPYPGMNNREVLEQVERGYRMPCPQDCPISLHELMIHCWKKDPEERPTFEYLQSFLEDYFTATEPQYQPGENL
Sequence of Ribosomal protein S6 kinase alpha-5 (Homo sapiens) (O75582 whole entry, looked up): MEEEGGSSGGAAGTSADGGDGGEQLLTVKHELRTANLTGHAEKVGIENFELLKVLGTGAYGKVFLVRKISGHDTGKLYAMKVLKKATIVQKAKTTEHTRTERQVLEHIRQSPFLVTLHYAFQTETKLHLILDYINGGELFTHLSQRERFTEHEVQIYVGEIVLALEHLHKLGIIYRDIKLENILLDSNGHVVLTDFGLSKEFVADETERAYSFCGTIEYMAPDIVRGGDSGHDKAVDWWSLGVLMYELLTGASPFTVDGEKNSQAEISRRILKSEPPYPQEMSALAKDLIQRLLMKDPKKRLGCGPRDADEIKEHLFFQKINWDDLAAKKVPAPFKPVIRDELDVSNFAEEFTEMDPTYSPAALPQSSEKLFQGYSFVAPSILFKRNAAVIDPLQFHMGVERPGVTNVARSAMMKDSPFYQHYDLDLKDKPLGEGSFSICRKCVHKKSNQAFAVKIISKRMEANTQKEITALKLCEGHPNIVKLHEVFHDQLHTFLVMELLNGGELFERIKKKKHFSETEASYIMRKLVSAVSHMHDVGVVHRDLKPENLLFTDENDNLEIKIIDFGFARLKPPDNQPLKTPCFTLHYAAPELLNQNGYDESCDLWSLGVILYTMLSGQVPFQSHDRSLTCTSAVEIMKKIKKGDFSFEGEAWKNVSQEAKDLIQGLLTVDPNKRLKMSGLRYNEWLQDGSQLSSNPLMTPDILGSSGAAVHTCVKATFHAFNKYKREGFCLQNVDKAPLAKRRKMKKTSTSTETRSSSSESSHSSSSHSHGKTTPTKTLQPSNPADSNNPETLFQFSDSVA

Row | SMILES | inhibition [1] [%] | inhibition [2] [%] | inhibition [3] [%] | inhibition [4] [%] | inhibition [5] [%] | inhibition [6] [%] | inhibition [7] [%] | inhibition [8] [%] | inhibition [9] [%] | inhibition [10] [%] | inhibition [11] [%] | inhibition [12] [%] | inhibition [13] [%] | inhibition [14] [%] | inhibition [15] [%]
1 | CC(=O)Nc1nn(C)c2cc(-c3ccccc3)[nH]c(=O)c12 | 28 | 21 | 9 | 8 | 10 | 3 | 3 | 5 | 17 | 2 | 2 | 9 | -9 | 40 | 4
2 | COc1ccc(S(=O)(=O)Nc2nn(C)c3cc(C)[nH]c(=O)c23)c(OC)c1 | 21 | 3 | 2 | -1 | 3 | 4 | 3 | -4 | 0 | 1 | -9 | 14 | 10 | 6 | -2
3 | Nc1c2c(=O)[nH]c(-c3ccccn3)cc2nn1-c1ccccc1 | 3 | 96 | 4 | 91 | 95 | 4 | 4 | 32 | 11 | 6 | 30 | 15 | 4 | 8 | 6
4 | COCCNc1nc(C)cc2c1c(N)nn2C | -10 | -1 | 6 | 1 | -8 | 5 | 0 | 1 | 1 | 8 | 15 | 4 | 6 | -3 | -4

The next lines start with the values.

Row | inhibition [1] [%] | inhibition [2] [%] | inhibition [3] [%] | inhibition [4] [%] | inhibition [5] [%] | inhibition [6] [%] | inhibition [7] [%] | inhibition [8] [%] | inhibition [9] [%] | inhibition [10] [%] | inhibition [11] [%] | inhibition [12] [%] | inhibition [13] [%] | inhibition [14] [%] | inhibition [15] [%] | SMILES
5 | 0 | -8 | 29 | -1 | 0 | -2 | 4 | 6 | 1 | 8 | 4 | 5 | 11 | 4 | 2 | Cc1cc2c(c(N)nn2C)c(=O)[nH]1
6 | 8 | 11 | 26 | 12 | 19 | 9 | 6 | -1 | 36 | 9 | 10 | 8 | 5 | 0 | -4 | Cc1cc2nc(N)nc(N)c2c(=O)[nH]1
7 | 6 | 26 | 37 | 22 | 26 | 19 | 9 | 7 | 66 | 13 | 14 | 14 | 8 | 4 | 8 | Cn1nc(N)c2c(=O)[nH]c(-c3ccccc3)cc21
8 | 10 | 2 | 30 | 6 | 12 | 4 | 56 | -7 | 18 | 0 | 23 | -1 | -3 | 8 | 6 | Cc1cc2[nH]nc(N)c2c(=O)[nH]1
